# High-throughput results from PubChem BioAssay.
# EphB4 antag: EphB4-ephrin-B2 interaction antagonism; P54760; EphB4 LBD / TNYL-RAW-Alexa532 peptide, fluorescence polarization; inhibition, % at 7 µM; actives 0.15% (n = 97,000); AID 720;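 active = inhibition above the screen-wide mean inhibition plus 3 SD, cut at about 15% in these data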;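 also: 0% = DMSO wells and 100% = excess unlabeled TNYL-RAW peptide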
# S1P2 antag: antagonists of human S1P2 receptor. AID 736. cell-based S1P2 antagonist assay, inhibition at 5 uM. inhibition, % at 5 µM. O95136. actives 0.21% (n = 97,000); in the data active = inhibition above about 45%;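 also: CRE beta-lactamase reporter cells expressing human S1P2 stimulated with S1P; 0% = agonist at EC80 alone and 100% = agonist plus reference antagonist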
# GALR2 antag: blocks the human galanin receptor 2 | actives 0.39% (n = 140,000) | inhibition, % at 4 µM | AID 828 | GALR2-expressing cells, antagonist mode | O43603; in the data active = inhibition above about 27%;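 also: cells stimulated with galanin 1-16 at roughly its EC80; 0% = agonist challenge control and 100% = basal control without agonist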
# Target sequence (O43603 whole entry, looked up): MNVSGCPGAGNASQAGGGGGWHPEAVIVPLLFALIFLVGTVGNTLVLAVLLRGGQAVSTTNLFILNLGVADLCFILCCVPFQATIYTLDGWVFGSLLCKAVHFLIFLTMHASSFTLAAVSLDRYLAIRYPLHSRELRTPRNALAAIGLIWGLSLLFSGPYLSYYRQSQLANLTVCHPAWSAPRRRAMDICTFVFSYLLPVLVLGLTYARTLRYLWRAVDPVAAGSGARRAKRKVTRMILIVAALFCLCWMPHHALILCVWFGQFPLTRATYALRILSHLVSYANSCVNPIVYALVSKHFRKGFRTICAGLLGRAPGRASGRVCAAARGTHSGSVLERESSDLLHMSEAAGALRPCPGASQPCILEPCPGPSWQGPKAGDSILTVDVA
# Rev-RRE block: inhibitors of HIV-1 Rev-RRE RNA interaction; P05866; Rev peptide-RRE RNA binding, FRET; inhibition, % at 8 µM; actives 0.79% (n = 97,000);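 active = inhibition above the screen-wide mean plus 3 SD, cut at about 35% in these data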;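 also: 0% = median DMSO wells and 100% = median Neomycin B control wells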
# Target sequence (P05866 whole entry, looked up): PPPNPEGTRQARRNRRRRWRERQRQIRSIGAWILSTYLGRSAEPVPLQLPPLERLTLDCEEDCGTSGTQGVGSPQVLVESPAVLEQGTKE
#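 Test system: labelled RRE RNA duplex and labelled Rev peptide. Times: 5 min compound–RNA preincubation, then 15 min with peptide, 25 °C. Doses: single-dose 8 µM. Measured by: FRET, excitation 480 nm, emission 540 nm donor and 671 nm acceptor. Measure: % inhibition of FRET ratio versus controls.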
# S1P2 agonist: agonists of human S1P2 receptor. O95136. S1P2-expressing cell line, agonist reporter read-out. activation, % at 4.5 µM. actives 0.46% (n = 97,000); in the data active = activation above about 16%;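 also: 0% = vehicle low control and 100% = maximal reference agonist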
# GALR2 ag: agonists of human galanin receptor 2 (GALR2); O43603; actives 0.48% (n = 140,000); activation, % (concentration not given with the values); GALR2-expressing cells, agonist activation read-out; in the data active = activation above about 5%, passing the limit was not always enough;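 also: 0% = vehicle buffer wells and 100% = reference agonist at full effect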
# * = called active by the depositor; · = no result given; [ ] = another dose, or the depositor's remark. In the library only some 1.7% were active in any assay of this set; here they are far more common.
SMILES,EphB4 antag,S1P2 antag,GALR2 antag,Rev-RRE block,S1P2 agonist,GALR2 ag
CN(C)c1ccc(/C=N/n2ncc3ccccc32)cc1,·,·,-0.8,·,·,25.2*
CCN(CC)CCCN1C(=O)C(O)=C(C(=O)c2cccs2)C1c1ccccn1 (stereo not drawn),1.1,0.2,0.7,11.1,-1.4,-1.8
COc1ccccc1NS(=O)(=O)c1cc([N+](=O)[O-])ccc1N/N=C/c1c(C)[nH]c2ccccc12,1.9,69.3*,8.9,66.2*[fluorescence artefact?],-14.6,-4.7
N#C/C(=C/c1ccc(N2CCOCC2)o1)c1ccc(Br)cc1,-10.5,19.7,18.8,122.5*[fluorescence artefact?],-12.6,-1.3
N#C/C(=C\c1c[nH]c2ccccc12)C(=O)Nc1ncc(Cc2ccc(Cl)cc2Cl)s1,·,·,-9.8,·,·,6.4*
COC(=O)COc1ccc2c(-c3ccc(OC)cc3)cc(=O)oc2c1,-6.0,-24.0,0.6,11.1,-3.4,-0.7
COc1ccc(CC(=O)Nc2c3c(nn2-c2cccc(C)c2C)CS(=O)C3)cc1OC (stereo not drawn),3.4,8.3,3.9,3.3,-1.2,-3.5
COc1cccc(C2=CC(c3ccc(N(C)C)cc3)n3ncnc3N2)c1 (stereo not drawn),0.7,-7.6,8.1,33.8,-1.2,0.6
CCN(Cc1nc2ccccc2c(=O)[nH]1)Cc1nc2cc(OC)c(OC)cc2c(=O)[nH]1,1.6,-63.3,-9.3,-2.0,17.6*,-0.7
Cc1ccc(CCNC(=O)c2ccc(CS(=O)(=O)Cc3ccccc3F)o2)cc1,-7.5,15.0,-14.3,11.1,-4.5,0.3
CS(=O)(=O)c1ccc2nc(NC(=O)Nc3cccc(Cl)c3)sc2c1,-0.8,46.8*,3.9,23.5,-9.9,-0.3
CN1CCc2c(sc(/N=C/c3cccs3)c2C(N)=O)C1,-4.0,1.0,9.9,80.8*,0.3,0.8
Cc1ccccc1N(C(=O)Cc1c[nH]c2ccccc12)C(C(=O)NC1CCCCC1)c1ccco1 (stereo not drawn),·,·,16.9,·,·,6.1*
CC(=Nc1cccc(O)c1)c1sc2ccccc2c1O,-3.0,-5.9,-3.7,47.7*,0.6,-0.7
O=C(Nc1ccc(N2CCOCC2)cc1)Nc1ccc2nc(-c3ccco3)c(-c3ccco3)nc2c1,4.0,-7.9,31.7*,11.1,-0.1,-0.1
Cc1ccc(S(=O)(=O)Nc2cc3c(C(=O)Nc4ccccc4)c(C)oc3c3ccccc23)cc1,·,·,-2.6,·,·,-0.3
O=C(N/N=C1/C(=O)c2cccc3cccc1c23)c1ccc(Cl)cc1,24.9*,0.3,-2.0,1.7,-5.2,-2.0
CC1=CC2=C(OC1N(C)C)c1cccc3cccc(c13)C2=O (stereo not drawn),3.4,12.6,-0.7,48.2*,-7.0,-0.5
CCCNC(=O)c1c(N)n(-c2cccc(OC)c2)c2nc3ccccc3nc12,0.0,-29.1,-5.1,15.2,20.9*,17.7*
O=C(NS(=O)(=O)c1ccc2c(c1)OCCO2)c1ccccc1,4.5,12.1,13.7,7.1,-2.3,-2.7
Cc1ccc(-c2nc(N/N=C/c3ccccc3[N+](=O)[O-])c3ccccc3n2)cc1,-3.4,8.5,-3.6,-0.8,-2.5,-1.6
N=c1c(S(=O)(=O)c2ccc(Cl)cc2)cc2c(=O)n3ccccc3nc2n1CCN1CCOCC1,·,·,-0.8,·,·,8.3*
CN1C(=O)c2cccc(NCCCN3C(=O)c4ccccc4C3=O)c2C1=O,1.8,26.7,8.1,57.8*,-6.5,-0.9
Cc1ccsc1C1NC(=O)c2c(sc3c2CCN(C)C3)N1 (stereo not drawn),1.3,14.1,-6.3,99.7*[fluorescence artefact?],-1.9,-0.4
Cc1ccc(NC(=S)NCC2CCCO2)c(OC(F)F)c1 (stereo not drawn),·,·,-1.1,·,·,-1.6
SMILES,EphB4 antag,S1P2 antag,GALR2 antag,Rev-RRE block,S1P2 agonist,GALR2 ag
O=C(CC(C(=O)N1CCc2ccccc21)n1ccnc1)N1CCc2ccccc2C1 (stereo not drawn),2.4,17.8,3.4,60.0*,-6.9,-1.0
Cc1ccc2cc(C#N)c(SCC(=O)N3CCCc4ccccc43)nc2c1C,1.4,6.1,-2.3,11.4,-9.1,-2.2
O=C(CCn1cnc2ccccc2c1=O)Nc1nc(-c2ccc(Br)cc2)cs1,·,·,-5.3,·,·,7.9*
CCOc1ccc(NC(=O)NC23CC4CC(CC(C4)C2)C3)cc1,·,·,-9.5,·,·,-0.4
CCN1C=C(Cc2ccc(OC)cc2)C2=C(C1)C(c1ccc(OC)cc1)C(C#N)=C(N)O2 (stereo not drawn),-1.6,7.4,-0.3,40.0*,-6.9,-0.3
CCOc1ccc(Br)cc1C1C(C(=O)OC)=C(N)Oc2cc(N(C)C)ccc21 (stereo not drawn),0.3,-5.4,-4.3,38.4*,2.0,1.0
Cc1ccc2c(C)[nH]c(=O)cc2c1,6.5,5.9,8.3,2.2,-9.8,-2.0
C=CCc1cc(C)ccc1OCCOCCn1ccnc1,·,·,0.9,·,·,-0.5
Cc1cccn2c(=O)c(C=O)c(N3CCCCCC3)nc12,-0.5,-8.4,-1.2,6.1,-4.7,-1.4
Cc1oc(C)c2c(=O)ccc3c(c12)OC(N)=C(C#N)C3c1ccccc1 (stereo not drawn),-0.1,15.8,5.3,59.9*,-11.6,-1.5
CNC(=S)N1N=C(c2ccc(Br)cc2)CC1c1ccc(Br)cc1 (stereo not drawn),1.4,-6.2,1.3,2.5,-0.7,-2.1
CCN1CCC2(CC1)C(C#N)=C(N)Oc1c2sc2nc(C)cc(C)c12,-2.0,1.0,-2.0,65.8*,-5.6,-1.0
Cc1cc(Cl)ccc1N1C(=O)CC(NNC(=O)c2cccnc2)C1=O (stereo not drawn),·,·,11.9,·,·,-0.4
CN(C)NC(=S)Nc1ccc2nc(-c3ccccn3)c(-c3ccccn3)nc2c1,-3.7,2.3,-5.7,18.6,-4.7,0.2
CC1CCN(c2c(NCC3CCC(C(=O)NCc4ccccc4Cl)CC3)c(=O)c2=O)CC1 (stereo not drawn),·,·,-17.6,·,·,-0.9
CC(=O)c1c[nH]c2ccc(C)cc2c1=O,-5.9,-7.4,-4.6,14.5,-2.4,-0.1
CC1=NC(=O)C(N=Nc2cccc3ccccc23)N1c1ccccc1 (stereo not drawn),5.5,1.5,6.1,10.4,0.3,-2.5
COc1ccc(N2C(=O)[C@@H]3[C@H](C2=O)[C@H]2c4ccccc4C=CN2[C@@H]3C(=O)Nc2ccccc2)cc1,7.0,14.6,-8.6,118.6*[fluorescence artefact?],-2.5,-1.9
O=C(/C=C/c1ccccc1Cl)NCCc1ccccc1,-5.5,9.0,-4.5,7.4,-8.7,0.3
Cc1ccc(-c2nn3c(C)nnc3c3ccccc23)cc1S(=O)(=O)N1CCN(CCO)CC1,-9.3,2.0,-7.0,2.3,-0.1,-1.1
Cc1ccc(C)c(S(=O)(=O)C(C#N)c2nc3ccccc3nc2N2CCCC2)c1 (stereo not drawn),-7.7,5.3,9.1,63.8*,-3.7,-1.1
O=C(NCCN1CCCC1)c1ccc(CS(=O)(=O)c2c(Cl)cccc2Cl)o1,-0.3,-2.9,8.3,4.3,-1.0,-4.5
Cc1cc(C)nc(NC(=O)c2cccc(Cl)c2)n1,2.1,-0.4,13.9,5.6,-3.8,-2.2
CCOc1cc(CNc2ncc(-c3ccc(OC)cc3)n2C)ccc1O,3.6,30.6,16.8,-0.4,-2.4,-3.1
Cc1ccc(CN=Cc2[nH]c3ccc(Br)c(Cl)c3c2O)cc1,-1.1,-6.6,9.6,115.6*[fluorescence artefact?],-0.6,-3.0
CCC(C)n1c(C)nc2c(c1=O)c1nc3ccccc3nc1n2CCC1=CCCCC1 (stereo not drawn),3.1,8.2,-12.1,11.7,-1.8,-1.6
